From ChEMBL document CHEMBL1138222, “9-Benzylidene-naphtho[2,3-b]thiophen-4-ones as novel antimicrotubule agents-synthesis, antiproliferative activity, and inhibition of tubulin polymerization” (J Med Chem, 2006)
The source made the active and inactive calls. No cut-off for these calls is given here.

What was measured:
SF-268 = test: Antiproliferative activity against SF268 cells by XTT assay after 48 hrs; assay type: functional, cell-based; conditions: Homo sapiens, SF-268, 48 h
Procedure, shortened: (§1)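 Tumour cell lines were seeded at 1 × 10^3 to 8 × 10^4 cells/well for logarithmic growth and exposed to a concentration series for 48 h. Proliferation was read as cellular metabolic activity by XTT. IC50 came from dose-response curves by nonlinear regression, with at least two replicates.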

RKO [1] = test: Antiproliferative activity against RKO cells with ectopic-induced p27kip1-expression by XTT assay after 48 hrs; assay type: functional, cell-based; conditions: Homo sapiens
Procedure, shortened: (§2)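 RKO colon adenocarcinoma cells carry an ecdysone-inducible p27kip1 vector. On day 1 they were plated with 3 µM ponasterone A (induced, 2 × 10^4 cells/well) or without it (not induced, 6 × 10^3 cells/well) and held 24 h at 37 °C. Compound or DMSO control was then added for 48 h at 37 °C, followed by a standard XTT read-out.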

P388 [2] = test: Inhibition of P388 cells growth subcutaneously implanted in CD2F1 mouse at 50 mg/kg, ip between 9 to 14 days; assay type: functional, organism-based; design: dose 50 mg/kg
Procedure, shortened: (§3)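 Female CD2F1 mice aged 5-6 weeks received ~1 mm3 P388 tumour fragments subcutaneously on day 0. Dosing was intraperitoneal at 0.1 mL/10 g on days 5, 12 and 19, at 100, 50 or 25 mg/kg; controls received DMSO vehicle. Body weight and subcutaneous tumour growth were recorded three times per week.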

[3] = Antiproliferative activity against KB/HeLa cells by XTT assay after 48 hrs; assay type: functional, cell-based; conditions: Homo sapiens; procedure, shortened: as §1
[4] = Cell cycle arrest in KB/HeLa cells by accumulation at G2/M phase at 31.6 nM; assay type: functional, cell-based; conditions: Homo sapiens
Procedure, shortened: (§4)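 Subconfluent KB/HeLa cells were treated with a concentration series for 24 h at 37 °C, then detached and fixed in 70% ethanol. DNA was stained with propidium iodide alongside RNase digestion and measured by flow cytometry. Phase fractions came from cell-cycle modelling software, and IC50 from nonlinear regression.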

P388 [5] = test: Inhibition of P388 cells growth subcutaneously implanted in CD2F1 mouse at 25 mg/kg, ip after 7 days; assay type: functional, organism-based; design: dose 25 mg/kg; procedure, shortened: as §3
[6] = Cell cycle arrest in KB/HeLa cells by accumulation at G1 phase at 10 nM; assay type: functional, cell-based; conditions: Homo sapiens; procedure, shortened: as §4
[7] = Cell cycle arrest in KB/HeLa cells by accumulation at G2/M phase at 316 nM; assay type: functional, cell-based; conditions: Homo sapiens; procedure, shortened: as §4
[8] = Cell cycle arrest in KB/HeLa cells by accumulation at S phase at 0.1 nM; assay type: functional, cell-based; conditions: Homo sapiens; procedure, shortened: as §4
Tubulin (Homo sapiens) [9] = target: T1, Tubulin (Homo sapiens) (UniProt P68371+Q9H4B7+P0DPH7+P68366+Q13509+Q71U36+P04350+Q3ZCM7+P07437+P68363+Q9BQE3+Q6PEY2+Q13885+Q9BVA1+Q9BUF5); test: Displacement of [3H]paclitaxel from tubulin by SPA assay; assay type: protein-complex assay
Mus musculus [10] = test: Increase in survival of CD2F1 mouse subcutaneously implanted with P388 cells at 25 mg/kg after 21 days; assay type: functional; conditions: route intraperitoneal
[11] = Cell cycle arrest in KB/HeLa cells by accumulation at G1 phase at 0.1 nM; assay type: functional, cell-based; conditions: Homo sapiens; procedure, shortened: as §4
[12] = Cell cycle arrest in KB/HeLa cells by accumulation at G1 phase at 31.6 nM; assay type: functional, cell-based; conditions: Homo sapiens; procedure, shortened: as §4
P388 [13] = test: Antiproliferative activity against P388 ADR cells by XTT assay after 48 hrs; assay type: functional, cell-based; conditions: Mus musculus, P388, 48 h; procedure, shortened: as §1
[14] = Cell cycle arrest in KB/HeLa cells by accumulation at S phase at 31.6 nM; assay type: functional, cell-based; conditions: Homo sapiens; procedure, shortened: as §4
K562 [15] = test: Antiproliferative activity against human K562 cell line; assay type: functional, cell-based
K562 [16] = test: Cell cycle arrest in K562 cells by accumulation at G2/M phase at 0.06 uM; assay type: functional, Homo sapiens
Procedure, shortened: (§5)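 K562 leukaemia cells were exposed to compound for 24 h at 37 °C, pelleted, and washed in PBS. They were fixed in ice-cold 70% ethanol for 30 min at 4 °C. Staining was 30 min in the dark with propidium iodide (0.2 mg/mL) plus RNase (2 mg/mL) in PBS. DNA content was measured by flow cytometry with 488 nm argon laser excitation.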

MDR = test: Antiproliferative activity against LT12 MDR cells by XTT assay after 48 hrs; assay type: functional, cell-based; conditions: Rattus norvegicus; procedure, shortened: as §1
[17] = Cell cycle arrest in KB/HeLa cells by accumulation at G1 phase at 100 nM; assay type: functional, cell-based; conditions: Homo sapiens; procedure, shortened: as §4
[18] = Cell cycle arrest in KB/HeLa cells by accumulation at G1 phase at 0.3 nM; assay type: functional, cell-based; conditions: Homo sapiens; procedure, shortened: as §4
[19] = Cell cycle arrest in KB/HeLa cells by accumulation at G1 phase at 3.16 nM; assay type: functional, cell-based; conditions: Homo sapiens; procedure, shortened: as §4
[20] = Cell cycle arrest in KB/HeLa cells by accumulation at G2/M phase at 0.3 nM; assay type: functional, cell-based; conditions: Homo sapiens; procedure, shortened: as §4
[21] = Cell cycle arrest in KB/HeLa cells by accumulation at S phase at 0.3 nM; assay type: functional, cell-based; conditions: Homo sapiens; procedure, shortened: as §4
RKO [22] = test: Antiproliferative activity against RKO cells by XTT assay after 48 hrs; assay type: functional, cell-based; conditions: Homo sapiens; procedure, shortened: as §2
K562 [23] = test: Cell cycle arrest in K562 cells by accumulation at G2/M phase at 0.03 uM; assay type: functional, Homo sapiens; procedure, shortened: as §5
[24] = Cell cycle arrest in KB/HeLa cells by accumulation at G2/M phase at 0.1 nM; assay type: functional, cell-based; conditions: Homo sapiens; procedure, shortened: as §4
[25] = Cell cycle arrest in KB/HeLa cells by accumulation at G1 phase at 316 nM; assay type: functional, cell-based; conditions: Homo sapiens; procedure, shortened: as §4
[26] = Cell cycle arrest in KB/HeLa cells by accumulation at S phase at 10 nM; assay type: functional, cell-based; conditions: Homo sapiens; procedure, shortened: as §4
[27] = Cell cycle arrest in KB/HeLa cells by accumulation at G2/M phase at 100 nM; assay type: functional, cell-based; conditions: Homo sapiens; procedure, shortened: as §4
Tubulin = Tubulin (Sus scrofa, UniProt P02554+P02550); test: Inhibition of tubulin polymerization in porcine brain
SK-OV-3 = test: Antiproliferative activity against SKOV3 cells by XTT assay after 48 hrs; assay type: functional, cell-based; conditions: Homo sapiens, SK-OV-3, 48 h; procedure, shortened: as §1
Mus musculus [28] = test: Increase in survival of CD2F1 mouse subcutaneously implanted with P388 cells at 50 mg/kg after 21 days; assay type: functional; conditions: route intraperitoneal
[29] = Cell cycle arrest in KB/HeLa cells by accumulation at G2/M phase at 1 nM; assay type: functional, cell-based; conditions: Homo sapiens; procedure, shortened: as §4
[30] = Cell cycle arrest in KB/HeLa cells by accumulation at G2/M phase at 10 nM; assay type: functional, cell-based; conditions: Homo sapiens; procedure, shortened: as §4
[31] = Cell cycle arrest in KB/HeLa cells by accumulation at S phase at 100 nM; assay type: functional, cell-based; conditions: Homo sapiens; procedure, shortened: as §4
[32] = Cell cycle arrest in KB/HeLa cells by accumulation at G1 phase at 1 nM; assay type: functional, cell-based; conditions: Homo sapiens; procedure, shortened: as §4
[33] = Cell cycle arrest in KB/HeLa cells by accumulation at S phase at 3.16 nM; assay type: functional, cell-based; conditions: Homo sapiens; procedure, shortened: as §4
K562 [34] = test: Cell cycle arrest in K562 cells by accumulation at G2/M phase at 0.1 uM; assay type: functional, Homo sapiens; procedure, shortened: as §5
Tubulin (Homo sapiens) [35] = target: T1, Tubulin (Homo sapiens); test: Displacement of [3H]colchicine from tubulin by SPA assay; assay type: protein-complex assay
[36] = Cell cycle arrest in KB/HeLa cells by accumulation at G2/M phase; assay type: functional, cell-based; conditions: Homo sapiens; procedure, shortened: as §4
[37] = Cell cycle arrest in KB/HeLa cells by accumulation at G2/M phase at 3.16 nM; assay type: functional, cell-based; conditions: Homo sapiens
cells = conditions: Rattus norvegicus, LT12, 48 h
NCI-H460 = test: Antiproliferative activity against NCI-H460 cells by XTT assay after 48 hrs; assay type: functional, cell-based; conditions: Homo sapiens, NCI-H460, 48 h; procedure, shortened: as §1
[38] = Cell cycle arrest in KB/HeLa cells by accumulation at S phase at 1 nM; assay type: functional, cell-based; conditions: Homo sapiens; procedure, shortened: as §4
[39] = Cell cycle arrest in KB/HeLa cells by accumulation at S phase at 316 nM; assay type: functional, cell-based; conditions: Homo sapiens; procedure, shortened: as §4
Mus musculus [40] = test: Increase in survival of CD2F1 mouse subcutaneously implanted with P388 cells at 100 mg/kg after 21 days; assay type: functional; conditions: route intraperitoneal
L1210 [41] = test: Antiproliferative activity against L1210 VCR cells by XTT assay after 48 hrs; assay type: functional, cell-based; conditions: Mus musculus, L1210, 48 h; procedure, shortened: as §1
P388 [42] = test: Antiproliferative activity against P388 cells by XTT assay after 48 hrs; assay type: functional, cell-based; conditions: Mus musculus, P388, 48 h; procedure, shortened: as §1
L1210 [43] = test: Antiproliferative activity against L1210 cells by XTT assay after 48 hrs; assay type: functional, cell-based; conditions: Mus musculus, L1210, 48 h; procedure, shortened: as §1

## COc1cc(/C=C2/c3ccccc3C(=O)c3ccsc32)cc(OC)c1O
SF-268
  IC50: 0.07 µM
RKO [1]
  IC50: > 9 µM
P388 [2]
  Activity: Active
[3]
  IC50: 0.05 µM
[4]
  Activity: 8.6%
P388 [5]
  Activity: Active
[6]
  Activity: 64.8%
[7]
  Activity: 89.5%
[8]
  Activity: 24.6%
Tubulin (Homo sapiens) [9]
  Activity: inactive
Mus musculus [10]
  Activity: 83%
[11]
  Activity: 65.8%
[12]
  Activity: 65.4%
P388 [13]
  IC50: 0.22 µM
[14]
  Activity: 26%
K562 [15]
  IC50: 0.05 µM
K562 [16]
  Activity: 55%
MDR
  IC50: 0.17 µM
[17]
  Activity: 31.7%
[18]
  Activity: 65.6%
[19]
  Activity: 66.3%
[20]
  Activity: 9.1%
[21]
  Activity: 25.3%
RKO [22]
  IC50: 0.03 µM
K562 [23]
  Activity: 23%
[24]
  Activity: 9.7%
[25]
  Activity: 0.8%
[26]
  Activity: 26.5%
[27]
  Activity: 52.2%
Tubulin
  IC50: 0.38 µM
SK-OV-3
  IC50: 0.07 µM
Mus musculus [28]
  Activity: 111%
[29]
  Activity: 8.4%
[30]
  Activity: 8.8%
[31]
  Activity: 16.2%
[32]
  Activity: 65.7%
[33]
  Activity: 24.5%
K562 [34]
  Activity: 72%
Tubulin (Homo sapiens) [35]
  Activity: 0.27 µM
[36]
  EC50: 0.098 µM
[37]
  Activity: 9.2%
cells
  IC50: 0.13 µM
NCI-H460
  IC50: 0.05 µM
[38]
  Activity: 25.9%
[39]
  Activity: 9.8%
Mus musculus [40]
  Activity: 106%
L1210 [41]
  IC50: 0.68 µM
P388 [42]
  IC50: 0.05 µM
L1210 [43]
  IC50: 0.34 µM
